# From ChEMBL document CHEMBL5724801, “EUbOPEN Chemogenomics Library - Multiplex” (2024)
# Values joined by “and” are separate entries in the source; they are usually repeats but may differ in a detail not shown here. Equal values may be shown once.
# System: U2OS
# Assay: Multiplex assay against U2OS
# Assay type: toxicity, cell-based
# Settings: human
# Procedure, shortened: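 Cells stained live at seeding with Hoechst33342, BioTracker Green Microtubule Cytoskeleton Dye, MitoTracker Red and Annexin V Alexa Fluor 680 were imaged on a CQ1 microscope at 37°C and 5% CO2 after compound addition. Their classification by CellPathfinder machine-learning gating ran from Hoechst high-intensity objects versus normal cells, to healthy, pyknosed or fragmented nuclei among normal cells, to mitotic or apoptotic among pyknosed cells. Tubulin, mitochondrial-mass and membrane-permeability phenotypes are per cents of healthy-nucleus cells.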
# [1] = 12 h, 1 µM, compound concentration 1 uM
# [2] = 12 h, 10 µM, compound concentration 10 uM
# [3] = 24 h, 1 µM, compound concentration 1 uM
# [4] = 24 h, 10 µM, compound concentration 10 uM
# [5] = 48 h, 1 µM, compound concentration 1 uM
# [6] = 48 h, 10 µM, compound concentration 10 uM
smiles,measurement,setting,value
COc1cc(Nc2ncc3c(n2)-c2ccc(Cl)cc2C(c2c(F)cccc2OC)=NC3)ccc1C(=O)O [ALISERTIB],Population Apoptotic (%),[1],63% and 71%
same,Population Fragmented Nuclei (%),[1],23% and 35%
same,Population Healthy Nuclei (%),[1],65% and 55%
same,Population Hoechst High Intensity Objects (%),[1],1% and 4%
same,Population Membrane Permeable-Phenotype (%),[1],4% and 8%
same,Population Mitochondria Different-Phenotype (%),[1],3% and 4%
same,Population Mitotic Cells (%),[1],36% and 28%
same,Population Normal (%),[1],98% and 95%
same,Population Pyknosed Nuclei (%),[1],10% and 8%
same,Population Tubulin-Different-Phenotype (%),[1],3% and 11%
same,Population Apoptotic (%),[2],79% and 71%
same,Population Fragmented Nuclei (%),[2],31% and 12%
same,Population Healthy Nuclei (%),[2],57% and 82%
same,Population Hoechst High Intensity Objects (%),[2],3% and 2%
same,Population Membrane Permeable-Phenotype (%),[2],11% and 5%
same,Population Mitochondria Different-Phenotype (%),[2],5% and 1%
same,Population Mitotic Cells (%),[2],20% and 28%
same,Population Normal (%),[2],96% and 97%
same,Population Pyknosed Nuclei (%),[2],11% and 5%
same,Population Tubulin-Different-Phenotype (%),[2],4% and 0%
same,Population Apoptotic (%),[3],78% and 75%
same,Population Fragmented Nuclei (%),[3],26% and 20%
same,Population Healthy Nuclei (%),[3],64% and 63%
same,Population Hoechst High Intensity Objects (%),[3],1% and 2%
same,Population Membrane Permeable-Phenotype (%),[3],9% and 6%
same,Population Mitochondria Different-Phenotype (%),[3],4% and 2%
same,Population Mitotic Cells (%),[3],21% and 25%
same,Population Normal (%),[3],98% and 97%
same,Population Pyknosed Nuclei (%),[3],8% and 15%
same,Population Tubulin-Different-Phenotype (%),[3],5% and 2%
same,Population Apoptotic (%),[4],84% and 90%
same,Population Fragmented Nuclei (%),[4],30% and 12%
same,Population Healthy Nuclei (%),[4],55% and 77%
same,Population Hoechst High Intensity Objects (%),[4],4%
same,Population Membrane Permeable-Phenotype (%),[4],13% and 9%
same,Population Mitochondria Different-Phenotype (%),[4],5% and 4%
same,Population Mitotic Cells (%),[4],15% and 9%
same,Population Normal (%),[4],95%
same,Population Pyknosed Nuclei (%),[4],13% and 9%
same,Population Tubulin-Different-Phenotype (%),[4],4% and 5%
same,Population Apoptotic (%),[5],85% and 78%
same,Population Fragmented Nuclei (%),[5],28% and 29%
same,Population Healthy Nuclei (%),[5],59% and 53%
same,Population Hoechst High Intensity Objects (%),[5],3%
same,Population Membrane Permeable-Phenotype (%),[5],6% and 11%
same,Population Mitochondria Different-Phenotype (%),[5],5% and 6%
same,Population Mitotic Cells (%),[5],14% and 21%
same,Population Normal (%),[5],96%
same,Population Pyknosed Nuclei (%),[5],12% and 17%
same,Population Tubulin-Different-Phenotype (%),[5],3% and 4%
same,Population Apoptotic (%),[6],88%
same,Population Fragmented Nuclei (%),[6],34% and 16%
same,Population Healthy Nuclei (%),[6],44% and 70%
same,Population Hoechst High Intensity Objects (%),[6],9% and 5%
same,Population Membrane Permeable-Phenotype (%),[6],16% and 7%
same,Population Mitochondria Different-Phenotype (%),[6],9% and 3%
same,Population Mitotic Cells (%),[6],11%
same,Population Normal (%),[6],90% and 94%
same,Population Pyknosed Nuclei (%),[6],21% and 13%
same,Population Tubulin-Different-Phenotype (%),[6],9% and 2%
CC(=O)Nc1cccc2c1c(Sc1ccc(Cl)cc1)c(C)n2CC(=O)O [AZD1981],Population Apoptotic (%),[1],68% and 83%
same,Population Fragmented Nuclei (%),[1],24% and 16%
same,Population Healthy Nuclei (%),[1],68% and 76%
same,Population Hoechst High Intensity Objects (%),[1],3% and 1%
same,Population Membrane Permeable-Phenotype (%),[1],3% and 6%
same,Population Mitochondria Different-Phenotype (%),[1],0% and 1%
same,Population Mitotic Cells (%),[1],31% and 16%
same,Population Normal (%),[1],96% and 98%
same,Population Pyknosed Nuclei (%),[1],6% and 7%
same,Population Tubulin-Different-Phenotype (%),[1],2% and 3%
same,Population Apoptotic (%),[2],83% and 80%
same,Population Fragmented Nuclei (%),[2],25% and 19%
same,Population Healthy Nuclei (%),[2],66% and 76%
same,Population Hoechst High Intensity Objects (%),[2],2% and 3%
same,Population Membrane Permeable-Phenotype (%),[2],8% and 10%
same,Population Mitochondria Different-Phenotype (%),[2],0% and 3%
same,Population Mitotic Cells (%),[2],16% and 20%
same,Population Normal (%),[2],97% and 96%
same,Population Pyknosed Nuclei (%),[2],7% and 4%
same,Population Tubulin-Different-Phenotype (%),[2],1% and 5%
same,Total Cell Count,[2],231 and 122
same,Population Apoptotic (%),[3],91% and 50%
same,Population Fragmented Nuclei (%),[3],25% and 16%
same,Population Healthy Nuclei (%),[3],66% and 82%
same,Population Hoechst High Intensity Objects (%),[3],2% and 0%
same,Population Membrane Permeable-Phenotype (%),[3],5% and 4%
same,Population Mitochondria Different-Phenotype (%),[3],1% and 3%
same,Population Normal (%),[3],97% and 100%
same,Population Pyknosed Nuclei (%),[3],8% and 1%
same,Population Tubulin-Different-Phenotype (%),[3],3% and 0%
same,Total Cell Count,[3],289 and 106
same,Population Apoptotic (%),[4],88% and 100%
same,Population Fragmented Nuclei (%),[4],23% and 14%
same,Population Healthy Nuclei (%),[4],66% and 77%
same,Population Hoechst High Intensity Objects (%),[4],0%
same,Population Membrane Permeable-Phenotype (%),[4],6% and 3%
same,Population Mitochondria Different-Phenotype (%),[4],2% and 4%
same,Population Mitotic Cells (%),[4],11% and 0%
same,Population Normal (%),[4],99%
same,Population Pyknosed Nuclei (%),[4],9% and 8%
same,Population Tubulin-Different-Phenotype (%),[4],2% and 0%
same,Total Cell Count,[4],266 and 125
same,Population Apoptotic (%),[5],91% and 81%
same,Population Fragmented Nuclei (%),[5],16% and 9%
same,Population Healthy Nuclei (%),[5],74% and 82%
same,Population Hoechst High Intensity Objects (%),[5],1% and 3%
same,Population Membrane Permeable-Phenotype (%),[5],6%
same,Population Mitochondria Different-Phenotype (%),[5],2% and 0%
same,Population Mitotic Cells (%),[5],8% and 18%
same,Population Normal (%),[5],98% and 96%
same,Population Pyknosed Nuclei (%),[5],9% and 7%
same,Population Tubulin-Different-Phenotype (%),[5],4% and 1%
same,Total Cell Count,[5],375 and 144
same,Population Apoptotic (%),[6],100% and 85%
same,Population Fragmented Nuclei (%),[6],18% and 14%
same,Population Healthy Nuclei (%),[6],75% and 73%
same,Population Hoechst High Intensity Objects (%),[6],2% and 1%
same,Population Membrane Permeable-Phenotype (%),[6],7%
same,Population Mitochondria Different-Phenotype (%),[6],2% and 4%
same,Population Mitotic Cells (%),[6],0% and 15%
same,Population Normal (%),[6],97% and 98%
same,Population Pyknosed Nuclei (%),[6],5% and 11%
same,Population Tubulin-Different-Phenotype (%),[6],4%
same,Total Cell Count,[6],366 and 171
